ChEMBL document CHEMBL1125276 (J Med Chem, 1991)

Tests used:
P388 [1] = test: Long-term survivors (LTS) for 60 days at optimal dose of 0.15 mg/kg for antitumor activity against P388 leukemia cells in 25 mice.; format: functional, Mus musculus
Tubulin = test: The compound tested for the inhibition of tubulin polymerization.; format: functional
Procedure, shortened: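 Tubulin was partially purified from dog brain by polymerization/depolymerization cycles and used at 0.5 mg/mL. Compounds were added in DMSO (10 µL per 500 µL reaction) at 10^-6 to 10^-9 M, with DMSO-only controls. Polymerization was followed by turbidity at 350 nm. Rates from two separate experiments were plotted against concentration, and IC50 was read graphically.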

L1210 = test: Tested for the inhibition of L1210 cell proliferation.; format: functional, cell-based; settings: Mus musculus
Procedure, shortened: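 L1210 cells were grown in RPMI 1640 with 10% FCS, 2 mM L-glutamine and 10 mM HEPES (pH 7.4). Exponential-phase cells (10^5 cells/mL) were exposed for 24 h to 5 drug concentrations in triplicate, then pulsed 3 h with 0.5 µCi/mL [3H]thymidine. Cells were harvested onto filters and counted. IC50 is 50% inhibition of incorporation versus untreated cells, given as the mean of 2–5 independent experiments.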

P388 [2] = test: Compound was tested for T/C range at optimal dose of 0.15 mg/kg for antitumor activity against P388 leukemia cells in mice; value ranges from 168-600; format: functional, Mus musculus
P388 [3] = test: Long-term survivors (LTS) for 60 days at optimal dose of 3.0 mg/kg for antitumor activity against P388 leukemia cells in 6 mice.; format: functional, Mus musculus
P388 [4] = test: Compound was tested for T/C range at optimal dose of 3.0 mg/kg for antitumor activity against P388 leukemia cells in mice.; format: functional, Mus musculus
P388 [5] = test: Long-term survivors (LTS) for 60 days at optimal dose of 5.00 mg/kg for antitumor activity against P388 leukemia cells in 12 mice.; format: functional, Mus musculus
P388 [6] = test: Compound was tested for T/C range at optimal dose of 5.00 mg/kg for antitumor activity against P388 leukemia cells in mice; value ranges from 149-224; format: functional, Mus musculus
P388 [7] = test: Compound was tested for T/C range at optimal dose of 20.0 mg/kg for antitumor activity against P388 leukemia cells in mice.; format: functional, Mus musculus
P388 [8] = test: Long-term survivors (LTS) for 60 days at optimal dose of 20.0 mg/kg for antitumor activity against P388 leukemia cells in 5 mice; format: functional, Mus musculus
P388 [9] = test: Compound was tested for T/C range at optimal dose of 3.0 mg/kg for antitumor activity against P388 leukemia cells in mice; value ranges from 165-181; format: functional, Mus musculus
P388 [10] = test: Long-term survivors (LTS) for 60 days at optimal dose of 3.0 mg/kg for antitumor activity against P388 leukemia cells in 15 mice.; format: functional, Mus musculus
P388 [11] = test: Compound was tested for T/C range at optimal dose of 0.5 mg/kg for antitumor activity against P388 leukemia cells in mice; value ranges from 160-447; format: functional, Mus musculus
P388 [12] = test: Long-term survivors (LTS) for 60 days at optimal dose of 0.5 mg/kg for antitumor activity against P388 leukemia cells in 54 mice.; format: functional, Mus musculus
P388 [13] = test: Compound was tested for T/C range at optimal dose of 3.0 mg/kg for antitumor activity against P388 leukemia cells in mice; value ranges from 157-203; format: functional, Mus musculus
P388 [14] = test: Long-term survivors (LTS) for 60 days at optimal dose of 3.0 mg/kg for antitumor activity against P388 leukemia cells in 45 mice.; format: functional, Mus musculus
P388 [15] = test: Long-term survivors (LTS) for 60 days at optimal dose of 0.25 mg/kg for antitumor activity against P388 leukemia cells in 6 mice.; format: functional, Mus musculus
P388 [16] = test: Compound was tested for T/C range at optimal dose of 0.25 mg/kg for antitumor activity against P388 leukemia cells in mice.; format: functional, Mus musculus
P388 [17] = test: Compound was tested for T/C range at optimal dose of 12.00 mg/kg for antitumor activity against P388 leukemia cells in mice.; format: functional, Mus musculus
P388 [18] = test: Long-term survivors (LTS) for 60 days at optimal dose of 12.00 mg/kg for antitumor activity against P388 leukemia cells in 5 mice.; format: functional, Mus musculus

CCOP(=O)(OCC)[C@@H](NC(=O)[C@@]1(O)[C@H](O)[C@]2(CC)C=CCN3CC[C@@]4(c5cc([C@@]6(C(=O)OC)C[C@@H]7CN(CCc8c6[nH]c6ccccc86)C[C@](O)(CC)C7)c(OC)cc5N(C)[C@@H]14)[C@@H]32)C(C)C
LTS (P388 [1]): 8
IC50 (Tubulin): 400 nM
IC50 (L1210): 0.43 nM
T/C (P388 [2]): 168%

CCCCCC(NC(=O)[C@@]1(O)[C@H](O)[C@]2(CC)C=CCN3CC[C@@]4(c5cc([C@@]6(C(=O)OC)C[C@@H]7CN(CCc8c6[nH]c6ccccc86)C[C@](O)(CC)C7)c(OC)cc5N(C)[C@@H]14)[C@@H]32)P(=O)(OCC)OCC (mixture of isomers)
IC50 (Tubulin): 20 nM
IC50 (L1210): 3.97 nM
LTS (P388 [3]): 0
T/C (P388 [4]): 203%

CCOP(=O)(OCC)C(Cc1ccccc1)NC(=O)[C@@]1(O)[C@H](O)[C@]2(CC)C=CCN3CC[C@@]4(c5cc([C@@]6(C(=O)OC)C[C@@H]7CN(CCc8c6[nH]c6ccccc86)C[C@](O)(CC)C7)c(OC)cc5N(C)[C@@H]14)[C@@H]32 (mixture of isomers)
LTS (P388 [5]): 0
T/C (P388 [6]): 149%
IC50 (Tubulin): 70 nM
IC50 (L1210): 46 nM

CCOP(=O)(OCC)[C@@H](Cc1ccccc1)NC(=O)[C@@]1(O)[C@H](O)[C@]2(CC)C=CCN3CC[C@@]4(c5cc([C@@]6(C(=O)OC)C[C@@H]7CN(CCc8c6[nH]c6ccccc86)C[C@](O)(CC)C7)c(OC)cc5N(C)[C@@H]14)[C@@H]32
T/C (P388 [7]): 261%
IC50 (L1210): 14.3 nM
LTS (P388 [8]): 1

CC[C@]1(O)C[C@H]2CN(CCc3c([nH]c4ccccc34)[C@@](C(=O)OC)(c3cc4c(cc3OC)N(C=O)[C@H]3[C@@](O)(C(=O)OC)[C@H](OC(C)=O)[C@]5(CC)C=CCN6CC[C@]43[C@@H]65)C2)C1 [VINCRISTINE]
IC50 (Tubulin): 500 nM
IC50 (L1210): 4.85 nM
T/C (P388 [9]): 165%
LTS (P388 [10]): 0

CCOP(=O)(CNC(=O)[C@@]1(O)[C@H](O)[C@]2(CC)C=CCN3CC[C@@]4(c5cc([C@@]6(C(=O)OC)C[C@@H]7CN(CCc8c6[nH]c6ccccc86)C[C@](O)(CC)C7)c(OC)cc5N(C)[C@@H]14)[C@@H]32)OCC
IC50 (Tubulin): 300 nM
IC50 (L1210): 17.8 nM
LTS (P388 [3]): 1
T/C (P388 [4]): 230%

CCOP(=O)(OCC)C(NC(=O)[C@@]1(O)[C@H](O)[C@]2(CC)C=CCN3CC[C@@]4(c5cc([C@@]6(C(=O)OC)C[C@@H]7CN(CCc8c6[nH]c6ccccc86)C[C@](O)(CC)C7)c(OC)cc5N(C)[C@@H]14)[C@@H]32)C(C)C (mixture of isomers)
T/C (P388 [11]): 160%
LTS (P388 [12]): 11
IC50 (Tubulin): 300 nM
IC50 (L1210): 0.64 nM

CC[C@]1(O)C[C@@H]2CN(CCc3c([nH]c4ccccc34)[C@@](C(=O)OC)(c3cc4c(cc3OC)N(C)[C@H]3[C@@](O)(C(=O)OC)[C@H](OC(C)=O)[C@]5(CC)C=CCN6CC[C@]43[C@@H]65)C2)C1 [VINBLASTINE]
IC50 (L1210): 3.15 nM
T/C (P388 [13]): 157%
LTS (P388 [14]): 2

CCOP(=O)(OCC)[C@H](C)NC(=O)[C@@]1(O)[C@H](O)[C@]2(CC)C=CCN3CC[C@@]4(c5cc([C@@]6(C(=O)OC)C[C@@H]7CN(CCc8c6[nH]c6ccccc86)C[C@](O)(CC)C7)c(OC)cc5N(C)[C@@H]14)[C@@H]32
LTS (P388 [15]): 2
T/C (P388 [16]): 342%
IC50 (Tubulin): 200 nM
IC50 (L1210): 0.4 nM

C=CC[C@@H](NC(=O)[C@@]1(O)[C@H](O)[C@]2(CC)C=CCN3CC[C@@]4(c5cc([C@@]6(C(=O)OC)C[C@@H]7CN(CCc8c6[nH]c6ccccc86)C[C@](O)(CC)C7)c(OC)cc5N(C)[C@@H]14)[C@@H]32)P(=O)(OCC)OCC
IC50 (L1210): 26.4 nM
T/C (P388 [17]): 195%
LTS (P388 [18]): 0
